Bioassay records (PubChem BioAssay)
WT yeast gro inh – growth inhibition of WT yeast, mitochondrial fusion screen | actives 2.1% (n = 190,000) | mitochondrial fusion phenotypic screen, WT strain | inhibition, % at 10 µM | AID 1362; in the data active = inhibition above about 58%; tested in S. cerevisiae
ROMK mod – human ROMK K+ channel modulation, primary screen; P48048; Tet-inducible ROMK, thallium flux fluorescence; actives lie on both sides; B-score at 10 µM; actives 2% (n = 130,000);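 active = signal ratio slope over the read window, or its plate-corrected B-score, at least 3 SD from the plate mean, either direction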;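 note: B-score of the F/F0 ratio slope over 7 to 12 s after thallium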
14-3-3 Bad inh – disrupts binding of bovine 14-3-3 zeta to phospho-Bad peptide; P63103; TR-FRET 14-3-3zeta/Dy647-pBad peptide displacement, 1 h; inhibition, % at 21.7 µM; actives 0.71% (n = 220,000);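 active = inhibition above about 70%, limit read from the data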;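 note: 0% = full 14-3-3 plus peptide FRET controls and 100% = background without 14-3-3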
RBBP9 inhibitor – blocks human serine hydrolase RBBP9; recombinant RBBP9, FP-Rh probe fluorescence polarization; actives 0.2% (n = 220,000); O75884; inhibition, % at 7.94 µM;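 active = inhibition above the campaign mean of all tested compounds plus 3 SD, cut at about 14% in these data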;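 note: plate controls were DMSO wells with RBBP9 for no effect and wells lacking RBBP9 protein for full effect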
Target sequence (O75884 whole entry, looked up): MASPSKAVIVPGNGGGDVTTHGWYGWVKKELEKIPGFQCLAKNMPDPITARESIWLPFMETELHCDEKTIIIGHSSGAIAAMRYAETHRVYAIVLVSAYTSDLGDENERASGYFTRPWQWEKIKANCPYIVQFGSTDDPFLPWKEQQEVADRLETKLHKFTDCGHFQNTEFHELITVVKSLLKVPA
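Test system: recombinant human RBBP9. Quantity: 2.5 µM RBBP9 dispensing solution, before mixing. Detection: FP readout at 525/598 nm. Reagent: Serine-hydrolase probe FP-Rh, 375 nM pre-mixing. Measure: % inhibition. Control set: DMSO-treated enzyme wells and wells lacking RBBP9. Buffer or medium: Tris-NaCl-Pluronic buffer, pH 8.0. Times: preincubation 30 min plus labeling 45 min at 25 °C.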
Cl transport mod – KCC2 (human) Cl- transport modulation | actives 2.2% (n = 190,000) | B-score of Tl+ flux slope (higher = more flux/activation; lower = inhibition) at 10 µM | KCC2 cells, thallium flux FluoZin-2 fluorescence;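 active = thallium flux slope and its plate-corrected score both differing from the plate sample mean at a set confidence after two filtering rounds, in either direction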;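 note: slope of fluorescence scaled to starting intensity during 10 to 20 s after thallium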
NCF1 inh – blocks human p47phox regulatory protein of NADPH oxidases; P14598; inhibition, % at 24.7 µM; p47phox/p22phox peptide binding, fluorescence polarization, 2 h; actives 0.53% (n = 220,000);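 active = inhibition above about 30%, limit read from the data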;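 note: 0% = p47phox with labelled peptide and 100% = labelled peptide alone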
Target sequence (P14598 whole entry, looked up): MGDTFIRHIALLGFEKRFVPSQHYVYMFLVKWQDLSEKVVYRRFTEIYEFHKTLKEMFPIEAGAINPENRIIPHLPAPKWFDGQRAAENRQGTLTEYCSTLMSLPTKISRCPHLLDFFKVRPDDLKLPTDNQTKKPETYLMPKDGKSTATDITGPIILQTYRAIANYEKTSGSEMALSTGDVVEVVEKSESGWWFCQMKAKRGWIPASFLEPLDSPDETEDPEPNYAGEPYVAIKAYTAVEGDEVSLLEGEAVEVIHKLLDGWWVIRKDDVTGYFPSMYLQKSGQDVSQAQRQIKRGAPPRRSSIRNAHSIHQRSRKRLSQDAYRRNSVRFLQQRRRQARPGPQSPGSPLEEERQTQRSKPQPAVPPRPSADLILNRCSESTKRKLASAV
KCC2 secondary – confirmation of human KCC2 transport modulators. shares compounds with Cl transport mod. HEK293-KCC2, thallium flux, FluoZin2 fluorescence; stronger effect = higher value. normalised thallium flux (F/F0 slope) at 10 µM. actives 15% (n = 3,700). AID 1713;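 active = thallium flux slope above the same plate's solvent-only control mean plus 3 SD; inconclusive = the two replicate wells disagree; inactive = no significant difference from solvent-only control wells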
KCC2 bumet counter – thallium flux despite bumetanide block in KCC2 cells, secondary assay 3; shares compounds with Cl transport mod; HEK293-KCC2 + bumetanide/ouabain, thallium flux FluoZin2; stronger effect = higher value; normalized thallium flux at 10 µM; actives 49% (n = 3,700);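 active = thallium entry rate above the same plate's blocked-transporter control wells by more than 3 SD; inconclusive = the two repeat wells disagree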;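 note: raw slope of fluorescence over initial fluorescence between 10 and 20 s after thallium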
KCC2 sec2 – confirmation of human KCC2 transport modulators. AID 1715. actives 23% (n = 3,700). normalized thallium flux at 10 µM. shares compounds with Cl transport mod. HEK293-KCC2, thallium flux FluoZin2 fluorescence; actives lie on both sides; F/F0 rise rate, 10–20 s post-thallium;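 active = thallium flux slope more than 3 SD above or below the plate's solvent-only control mean, mostly below; inconclusive = the two repeat wells disagreed; inactive = no significant shift from solvent-only controls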;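 note: raw slope with 0.1% DMSO as baseline and bumetanide as block control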
HEK counter1 – acts in parental HEK cells, KCC2 counter-screen. HEK293 parental cells, thallium flux FluoZin2, ouabain; baseline-ratio fluorescence slope, 10–20 s after thallium. shares compounds with Cl transport mod. thallium flux rate (normalised fluorescence) at 10 µM. actives 46% (n = 3,700);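 active = thallium flux rate significantly above the same plate's solvent-only control wells, beyond their mean plus 3 SD; inconclusive = the two replicate wells gave conflicting results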
KCC2 retest ouab – modulates human KCC2 on retest with ouabain; HEK293-KCC2, thallium flux FluoZin2 fluorescence; bidirectional: low = inhibitor, high = activator; raw Tl+ flux slope (below DMSO = inhibition, above = activation) at 10 µM; AID 1717; actives 48% (n = 3,700); shares compounds with Cl transport mod;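 active = thallium flux slope beyond 3 SD from same-plate DMSO control mean in most replicates, usually higher, sometimes lower; inconclusive = repeat tests gave conflicting results; inactive = no significant difference from controls in most replicates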;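 note: slope of initial-normalized fluorescence between seconds 10 and 20 after thallium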
HEK counter2 – parental HEK flux effect, counter-screen 2 | shares compounds with Cl transport mod | actives 33% (n = 3,700) | HEK293 parental, thallium flux FluoZin-2 fluorescence slope | thallium flux slope at 10 µM;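 active = thallium flux slope above the same plate's solvent-control mean plus 3 SD in both duplicate wells; inconclusive = duplicate wells that disagreed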;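 note: run without ouabain in cells lacking the KCC2 cotransporter; slope of fluorescence scaled to its starting value between 10 and 20 s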
The depositor's hits bear a star; ? = inconclusive; / = no result given. This is a sample that favours compounds with a hit; in the whole collection about 5.8% have one here.

SMILES	WT yeast gro inh	ROMK mod	14-3-3 Bad inh	RBBP9 inhibitor	Cl transport mod	NCF1 inh	KCC2 secondary	KCC2 bumet counter	KCC2 sec2	HEK counter1	KCC2 retest ouab	HEK counter2
CC1CCN(S(=O)(=O)c2ccc3ncn(CC(=O)N4CCN(C)CC4)c(=O)c3c2)CC1	-13.3	-0.33	-1.7	-1.9	-0.0242	-8.5	/	/	/	/	/	/
O=C(NC(=S)Nc1ccc2c(c1)OCCO2)c1cccc(Br)c1	36.9	/	7.2	-15.1	36.8*	0.0	0.0063	0.0423*	0.0435*	0.0459*	0.0337*	0.0278*
Nc1cccc(NC(=O)c2cccs2)c1	55.7	/	5.9	-8.0	1.73	-4.8	/	/	/	/	/	/
COCC(=O)N(Cc1cc2ccc(C)c(C)c2n2nnnc12)C1CCCC1	6.8	-0.238	9.1	-1.9	-1.17	-11.0	/	/	/	/	/	/
COc1ccc(C2CCCN2C(=O)Nc2ccc(Cl)cc2)cc1OC (stereo not drawn)	13.9	/	1.8	-7.0	-3.35*	3.9	0.00657	0.0049	0.0302	0.00749	?	0.011
N#CC1=C(N)C(C#N)(C#N)C(c2cccnc2)C2CCCC=C12 (stereo not drawn)	-1.5	/	-1.4	-3.6	-0.576	-12.9	/	/	/	/	/	/
CC(=O)Oc1ccc(C(=O)Nc2nnc(C)s2)cc1	1.7	/	5.4	-5.2	2.43*	3.5	0.00858	0.00662	0.0305	0.00664	0.0186	?
C=CCN1C(=O)/C(=C2/Sc3ccccc3N2CCCS(=O)(=O)O)SC1=S	-11.6	/	72.1*	-3.7	-1.14	-45.0	/	/	/	/	/	/
Cc1cc(-c2n[nH]c(=S)n2/N=C/C(Cl)=C/c2ccccc2)n[nH]1	-5.5	/	-11.1	-6.0	4.88*	-17.8	0.00932	0.0131*	0.0365	?	0.0197	0.0109
O=c1[nH]ncn1-c1ccccc1C(F)(F)F	-18.9	/	-19.7	-4.0	/	-4.1	/	/	/	/	/	/
CCOc1ccc(NC(=O)CSc2nnc(CCNC(=O)c3ccc(OC)cc3)n2CC)cc1	5.7	-0.643	4.2	3.8	/	3.8	0.0112	?	0.0348	0.00772	0.0218	?
CCOP(=O)(c1ccccc1)c1nc(-c2ccc(F)cc2)oc1N1CCCCC1 (stereo not drawn)	5.1	0.539	-3.8	4.6	-2.91*	-13.2	0.0104	0.00496	0.0336	?	?	0.0102
CCOC(=O)c1c(NC(=S)NCc2ccccc2)sc2c1CCN(C(=O)OCC)C2	/	/	-4.3	-12.0	4.74*	-8.5	?	0.0251*	0.032	0.0137*	0.0236	0.0116*
COc1ccc(C)cc1S(=O)(=O)N(C)CC(=O)Nc1ccccc1	3.6	/	-6.8	7.0	1.79	5.9	/	/	/	/	/	/
O=S(=O)(c1cccc2cccnc12)N1CCN(Cc2ccccc2)CC1	-8.2	-0.153	-5.2	-4.1	-3.06*	-0.8	0.00703	0.00464	0.0248*	0.00758	0.0172*	0.00964
CC(C#N)Sc1ncnc2sc3c(c12)CCC3 (stereo not drawn)	-14.8	/	2.8	1.5	4.25*	-8.8	?	0.0315*	0.0328	0.0171*	0.0219	0.0129*
CC(C)N(Cc1ccccc1)C(=O)COC(=O)/C=C/c1cnc2ccccc2n1	-20.3	-0.234	-10.6	-2.4	-2.19	-13.9	/	/	/	/	/	/
